In ChEMBL document CHEMBL3259817, “N-carbamidoyl-4-((3-ethyl-2,4,4-trimethylcyclohexyl)methyl)benzamide enhances staurosporine cytotoxic effects likely inhibiting the protective action of Magmas toward cell apoptosis” (J Med Chem, 2014):
Active and inactive are the calls of the source. No cut-off for these calls is given here.

How the values were obtained:
[1] = tested on: TT; test: Potentiation of staurosporine-induced cytotoxicity against human TT cells assessed as reduction in cell viability at 5 uM after 72 hrs by ATPlite assay relative to control; assay type: functional
In short: (§1)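 Cells seeded at 2 × 10^4/well, given 5 or 10 μM compound alone or combined with 50 nM staurosporine, treatments renewed every 24 h for 72 h; vehicle 0.1% DMSO. ATPlite luminescence (RLU) read-out, expressed as mean ± SE percent of vehicle-treated control; three independent experiments, six replicates each.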

[2] = tested on: TT; test: Potentiation of staurosporine-induced apoptosis in human TT cells assessed as decrease in mitochondrial membrane potential at 10 uM by JC-1 staining-based fluorescence microscopic analysis; assay type: functional, cell-based
In short: (§2)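 TT cells treated with 5 or 10 μM compound, 50 nM staurosporine, or the combination. Mitochondrial membrane potential assessed with JC-1 dye, 30 min at 37 °C, by fluorescence microscopy; red aggregate fluorescence indicates retained potential, green monomer fluorescence a fall in potential.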

[3] = tested on: TT; test: Effect on total TIM16 protein level in human TT cells at 10 uM after 24 hrs by Western blotting analysis; assay type: functional, cell-based
In short: (§3)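 TT cells treated 24 h with 10 μM compound alone or with 50 nM staurosporine, then lysed in RIPA buffer on ice 30 min and centrifuged; protein by BCA. Lysates run on 10% SDS-PAGE, blotted to nitrocellulose, probed with rabbit anti-Tim 16 (1:1000), HRP anti-rabbit IgG (1:5000), ECL detection; stripped and reprobed for β-actin loading control.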

[4] = tested on: TT; test: Induction of apoptosis in human TT cells assessed as decrease in mitochondrial membrane potential at 10 uM by JC-1 staining-based fluorescence microscopic analysis; assay type: functional, cell-based; in short: as §2
[5] = tested on: TT; test: Effect on total TIM16 protein level in human TT cells at 10 uM after 24 hrs by Western blotting analysis in presence of staurosporine; assay type: functional, cell-based; in short: as §3
[6] = Cytotoxicity against human MCF12A cells assessed as reduction in cell viability at 5 to 10 uM after 72 hrs by ATPlite assay; assay type: cell-based; settings: mcf-12a
In short: (§4)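 TT or MCF12A cells seeded at 2 × 10^4/well, exposed to compound for 72 h with treatment renewed every 24 h; vehicle control 0.1% DMSO. Viable cell number read by ATPlite luminescence (RLU). Results are mean ± SE percent RLU vs vehicle-treated control from three independent experiments in six replicates.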

[7] = tested on: TT; test: Induction of apoptosis in human TT cells assessed as caspase 3/7 activation at 1 to 10 uM after 72 hrs by luminescence assay; assay type: functional, cell-based
In short: (§5)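 TT cells (2 × 10^4/well) exposed 72 h to compound, treatment renewed every 24 h; vehicle 0.1% DMSO. Caspase-Glo 3/7 reagent added at room temperature, plates shaken 30 s, incubated 1 h, luminescence (RLU) read. Mean ± SE percent RLU vs vehicle control; three independent experiments in six replicates.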

[8] = tested on: TT; test: Potentiation of staurosporine-induced apoptosis in human TT cells assessed as caspase 3/7 activation at 5 uM after 72 hrs by ATPlite assay relative to control; assay type: functional; settings: in the assay text read “Caspase-Glo 3/7 assay” for “ATPlite assay”
In short: (§6)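 TT cells (2 × 10^4/well) given 5 or 10 μM compound alone or with 50 nM staurosporine, renewed every 24 h, for 72 h. Caspase 3/7 activity by Caspase-Glo 3/7: reagent added at room temperature, 30 s shake, 1 h incubation, luminescence read. Mean ± SE percent RLU vs vehicle control, three experiments in six replicates.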

[9] = tested on: TT; test: Potentiation of staurosporine-induced cytotoxicity against human TT cells assessed as reduction in cell viability at 10 uM after 72 hrs by ATPlite assay relative to control; assay type: functional; in short: as §1
[10] = Potentiation of staurosporine-induced cytotoxicity against human MCF12A cells assessed as reduction in cell viability at 5 to 10 uM after 72 hrs by ATPlite assay; assay type: cell-based; settings: mcf-12a; in short: as §1
[11] = tested on: TT; test: Potentiation of staurosporine-induced apoptosis in human TT cells assessed as caspase 3/7 activation at 10 uM after 72 hrs by ATPlite assay relative to control; assay type: functional; settings: in the assay text read “Caspase-Glo 3/7 assay” for “ATPlite assay”; in short: as §6
[12] = tested on: TT; test: Cytotoxicity against human TT cells assessed as reduction in cell viability at 1 to 10 uM after 72 hrs by ATPlite assay; assay type: functional, cell-based; in short: as §4
[13] = tested on: TT; test: Potentiation of staurosporine-induced apoptosis in human TT cells assessed as caspase 3/7 activation at 5 to 10 uM after 72 hrs by ATPlite assay relative to control; assay type: functional, cell-based; settings: in the assay text read “Caspase-Glo 3/7 assay” for “ATPlite assay”; in short: as §6
[14] = tested on: TT; test: Potentiation of staurosporine-induced cytotoxicity against human TT cells assessed as reduction in cell viability at 5 to 10 uM after 72 hrs by ATPlite assay; assay type: functional, cell-based; in short: as §1
[15] = tested on: TT; test: Cytotoxicity against human TT cells assessed as reduction in cell viability at 5 uM after 72 hrs by ATPlite assay; assay type: functional, cell-based; in short: as §4
[16] = tested on: TT; test: Cytotoxicity against human TT cells assessed as reduction in cell viability at 10 uM after 72 hrs by ATPlite assay relative to control; assay type: functional; in short: as §4
[17] = tested on: TT; test: Induction of apoptosis in human TT cells assessed as caspase 3/7 activation at 5 uM after 72 hrs by luminescence assay; assay type: functional, cell-based; in short: as §5
[18] = tested on: TT; test: Induction of apoptosis in human TT cells assessed as caspase 3/7 activation at 10 uM after 72 hrs by luminescence assay relative to control; assay type: functional; in short: as §5

For `CCC1C(C)C(Cc2ccc(C(=O)NC(=N)N)cc2)CCC1(C)C` (stereo not drawn), the Activity [1] was 12%, the Activity [2] was “Active” and the Activity [3] was “inactive”. For the same molecule, the Activity [4] was “Active”, the Activity [5] was “inactive” and the Activity [6] was “Non-toxic”. For the same molecule, the Activity [7] was “inactive”, the Activity [8] was 140% and the Activity [9] was 20%. The Activity [10] was “Non-toxic”, the Activity [11] was 330% and the Activity [12] was “inactive”.
In the case of `CCC1=C(C)/C(=C/c2ccc(C(N)=O)cc2)CCC1(C)C`, the Activity [13] is reported as “inactive”, the Activity [3] is reported as “inactive” and the Activity [5] is reported as “inactive”. For the same molecule, the Activity [7] was “inactive” and the Activity [12] was “inactive”.
With `CCC1=C(C)/C(=C/c2ccc(C(=O)NC(=N)N)cc2)CCC1(C)C` the Activity [2] was “Active”, the Activity [14] was “Active” and the Activity [15] was “inactive”. The Activity [3] was “inactive”, the Activity [4] was “inactive” and the Activity [5] was “inactive”. The Activity [16] was 70%, the Activity [8] was 40% and the Activity [17] was “inactive”. It also gave an Activity [18] of 300% and an Activity [11] of 400%.
In the case of `CCC1=C(C)/C(=C/c2ccc(C(=O)O)cc2)CCC1(C)C`, the Activity [13] is reported as “inactive”, the Activity [3] is reported as “inactive” and the Activity [5] is reported as “inactive”. The Activity [7] was “inactive” and the Activity [12] was “inactive”.
In the case of `CCC1=C(C)/C(=C/c2ccc(C(=O)NC(N)=O)cc2)CCC1(C)C`, the Activity [13] is reported as “inactive”, the Activity [3] is reported as “inactive” and the Activity [5] is reported as “inactive”. For the same molecule, the Activity [7] was “inactive” and the Activity [12] was “inactive”.
